Source: ChEMBL document CHEMBL1142247, “Structure-based design of novel groups for use in the P1 position of thrombin inhibitor scaffolds. Part 2: N-acetamidoimidazoles” (Bioorg Med Chem Lett, 2008)
Activity calls are given as the source filed them. No cut-off for these calls is given here.

Legend:
Prothrombin = Prothrombin (Homo sapiens, UniProt P00734); experiment: Inhibition of thrombin
[1] = Inhibition of trypsin
Plasma = experiment: Anticoagulant potency in human plasma assessed as concentration required to double activated partial thromboplastin time; type: functional, cell-free
[2] = Selectivity for thrombin over trypsin
Rattus norvegicus = experiment: Antithrombotic activity against ferric chloride induced thrombosis in rat at 10 ug/kg/min, iv; type: functional, organism-based
In short: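 Ferric chloride-induced thrombosis in rats, with compound given by intravenous infusion at 10 µg/kg/min. Read-out is the number of animals with vessel occlusion out of 6.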

[3] = Half life in dog at 1 mg/kg, po; type: ADME, organism-based, Canis lupus familiaris; design: dose 1 mg/kg, route oral; details: in vivo
Canis familiaris = experiment: (§1) Half life in dog at 5 mg/kg, po; type: ADME, organism-based, Canis lupus familiaris; design: dose 5 mg/kg, route oral; details: in vivo
[4] = Cmax in dog at 0.5 mg/kg, po; type: ADME, organism-based, Canis lupus familiaris; design: dose 0.5 mg/kg, route oral; details: in vivo
[5] = Half life in dog at 0.5 mg/kg, po; type: ADME, organism-based, Canis lupus familiaris; design: dose 0.5 mg/kg, route oral; details: in vivo
[6] = Cmax in dog at 5 mg/kg, po; type: ADME, organism-based, Canis lupus familiaris; design: dose 5 mg/kg, route oral; details: in vivo
[7] = as §1; type: ADME, organism-based, Canis lupus familiaris; design: dose 5 mg/kg, route oral; details: in vivo
[8] = Cmax in rhesus monkey at 5 mg/kg, po; type: ADME, organism-based, Macaca mulatta; design: dose 5 mg/kg, route oral; details: in vivo
[9] = Half life in rhesus monkey at 5 mg/kg, po; type: ADME, organism-based, Macaca mulatta; design: dose 5 mg/kg, route oral; details: in vivo

Row | Compound | Ki (Prothrombin) [µM] | Ki [1] [µM] | Selectivity ratio [2] | Activity (Plasma) [µM] | other results
1 | Cc1ncn(CC(=O)NC2CC2)c1Cn1c(C)ccc(NS(=O)(=O)Cc2ccccc2)c1=O | 0.0018 | 185 | 103000 | 0.68 | 
2 | Cc1ncn(CC(=O)OC(C)(C)C)c1Cn1c(C)ccc(NS(=O)(=O)Cc2ccccc2)c1=O | 0.00048 | 50 | 104000 |  | 
3 | Cc1ncn(CC(=O)NC2CCCNC2)c1CNC(=O)Cn1c(C)cnc(NCCc2ccccc2)c1=O (stereo unspecified) | 0.0012 | 18 |  | 0.7 | Cmax [6]: 1460 nM; half-life [7]: 1.6 h; Cmax [8]: 360 nM; half-life [9]: 1.1 h
4 | Cc1ncn(CC(=O)NN2CC(O)C2)c1Cn1c(C)ccc(NS(=O)(=O)Cc2ccccc2)c1=O | 0.0028 | 167 | 48000 | 0.66 | 
5 | Cc1ncn(CC(=O)NN2CCOCC2)c1Cn1c(C)ccc(NS(=O)(=O)Cc2ccccc2)c1=O | 0.0019 | 101 | 53000 | 0.51 | 
6 | Cc1ncn(CC(=O)NC2CCCNC2)c1Cn1c(C)ccc(NS(=O)(=O)Cc2ccccc2)c1=O (stereo unspecified) | 0.00031 | 110 | 355000 | 0.35 | Activity (Rattus norvegicus): inactive
7 | Cc1ncn(CC(=O)NC(C)(C)C)c1Cn1c(C)ccc(NS(=O)(=O)Cc2ccccc2)c1=O | 0.00036 | 68 | 190000 | 0.52 | 
8 | Cc1ncn(CC(=O)NC2CC(N)C2)c1Cn1c(C)ccc(NS(=O)(=O)Cc2ccccc2)c1=O (stereo unspecified) | 0.003 | 122 | 41000 | 0.65 | 
9 | CCC(C)(C)NC(=O)Cn1cnc(C)c1Cn1c(C)ccc(NS(=O)(=O)Cc2ccccc2)c1=O | 0.00019 | 34 | 180000 | 0.56 | 
10 | Cc1ncn(CC(=O)NC(C)(C)CN)c1Cn1c(C)ccc(NS(=O)(=O)Cc2ccccc2)c1=O | 0.0003 | 70 | 233000 | 0.32 | 
11 | Cc1ncn(CC(=O)NCC(F)(F)F)c1Cn1c(C)ccc(NS(=O)(=O)Cc2ccccc2)c1=O | 0.00083 | 49 | 59000 | 0.53 | 
12 | Cc1ncn(CC(=O)NCC2CC2)c1Cn1c(C)ccc(NS(=O)(=O)Cc2ccccc2)c1=O | 0.0011 | 57 | 52000 |  | 
13 | Cc1ncn(CC(=O)NN2CCCCC2)c1Cn1c(C)ccc(NS(=O)(=O)Cc2ccccc2)c1=O | 0.00065 | 56 | 86000 | 0.37 | Activity (Rattus norvegicus): inactive

Now from value to molecule, other results behind:

Row | Ki (Prothrombin) [µM] | Ki [1] [µM] | Selectivity ratio [2] | Compound | Activity (Plasma) [µM] | other results
14 | 0.0024 | 115 | 48000 | Cc1ncn(CC(=O)NCCO)c1Cn1c(C)ccc(NS(=O)(=O)Cc2ccccc2)c1=O | 0.85 | 
15 | 0.0009 | 85 | 94000 | Cc1ncn(CC(=O)NCCN)c1Cn1c(C)ccc(NS(=O)(=O)Cc2ccccc2)c1=O | 0.39 | Activity (Rattus norvegicus): inactive
16 |  | 3.2 | 6400 | Cc1nc(N)ccc1CNC(=O)Cn1c(C)ccc(NS(=O)(=O)Cc2ccccc2)c1=O [L-374087] | 0.21 | half-life [3]: 2.5 h; t1/2 (Canis familiaris): 2.5 h; Cmax [4]: 2000 nM; half-life [5]: 3.8 h
17 |  | 43 |  | Cc1nc[nH]c1CNC(=O)Cn1c(C)ccc(NS(=O)(=O)Cc2ccccc2)c1=O | 1.1 | 
18 | 0.00068 | 80 | 118000 | Cc1ncn(CC(=O)NCC(C)(C)N)c1Cn1c(C)ccc(NS(=O)(=O)Cc2ccccc2)c1=O | 0.26 | 
19 | 0.002 | 137 | 70000 | CCNC(=O)Cn1cnc(C)c1Cn1c(C)ccc(NS(=O)(=O)Cc2ccccc2)c1=O | 0.7 | 
